Measured values from ChEMBL document CHEMBL1140975, “Synthesis and antimalarial activity of carbamate and amide derivatives of 4-anilinoquinoline” (Eur J Med Chem, 2008).
Activity calls are given as the source filed them. The calls are words filed in the database; no cut-off is given here.

Experiments:
Plasmodium falciparum [1] = experiment: Antimalarial activity after 24 hrs against chloroquine-resistant Plasmodium falciparum FcB1R/Colombia by [3H]hypoxanthine uptake; type: functional, organism-based
In short: (§1)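 Asynchronous P. falciparum cultures on human erythrocytes (1% parasitaemia, 1% final haematocrit) exposed to serial dilutions of drug for 24 h at 37 °C, then [3H]hypoxanthine added for another 24 h. Cells freeze-thawed, harvested onto glass-fibre filters and scintillation counted. Incorporation compared with drug-free control on the same plate. IC50 taken from concentration-response curve, mean ± SD of independent experiments. DMSO ≤0.1%.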

[2] = Cytotoxicity against human MRC5 cells after 7 days by MTT assay; type: cell-based
In short: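 MRC-5 human embryonic lung cells were seeded at 5000 per well and washed after 24 h. Two-fold drug dilutions were added in RPMI + 5% FCS, with final DMSO below 0.5%. Plates were held at 37 °C in 5% CO₂ for 7 days. MTT absorbance at 540 nm was compared with untreated controls. CC₅₀ is the concentration causing 50% cytotoxicity.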

[3] = Selectivity index, ratio of IC50 for human MRC5 cells to IC50 for chloroquine-resistant Plasmodium falciparum FcB1R/Colombia; type: toxicity, cell-based; details: read-out: Ratio CC50/IC50
In short: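 SI is CC50 on MRC-5 over IC50 against FcB1R. MRC-5 cells were seeded at 5000 per well and treated after 24 h with two-fold dilutions in RPMI + 5% FCS (DMSO <0.5%). Incubation was 7 days at 37 °C, 5% CO2. Read-out was MTT, as % reduction of absorbance at 540 nm versus untreated cultures. CC50 is the concentration giving 50% cytotoxicity.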

Plasmodium falciparum [4] = experiment: Antimalarial activity against chloroquine-sensitive Plasmodium falciparum THAI/Thailand as [3H]hypoxanthine uptake after 24 hrs by semi-automated micro dilution; type: functional, organism-based; in short: as §1
Plasmodium falciparum [5] = experiment: Antimalarial activity after 24 hrs against chloroquine-resistant Plasmodium falciparum K1/Thailand by [3H]hypoxanthine uptake; type: functional, organism-based; in short: as §1
Plasmodium berghei [6] = experiment: Antimalarial activity as increased mean survival time in Plasmodium berghei ANKA 65 infected Swiss CD1 mice (Mus musculus) at 10 mg/kg peroral dose day 1 with intraperitoneal dose over 4 days; type: functional, organism-based; design: dose 10 mg/kg
In short: (§2)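 Female Swiss CD-1 mice (4 weeks old, 20–25 g), three per group, infected intraperitoneally with about 10⁷ P. berghei ANKA 65-parasitized erythrocytes from an infected donor. The first dose was given orally in 100% DMSO at infection, then intraperitoneally on the following 4 days. Infected DMSO-dosed mice served as controls. Read-outs were parasitaemia reduction at day 4 and excess MST, the % prolongation of mean survival time versus controls.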

Plasmodium berghei [7] = experiment: Antimalarial activity as reduced parasitaemia in Plasmodium berghei ANKA 65 infected Swiss CD1 mice (Mus musculus) at 10 mg/kg/day peroral dose then intraperitoneal dose for 4 days; type: functional; design: scale not given: the % may be the effect or the level left; details: route oral; in short: as §2
Mus musculus = species: Mus musculus; experiment: Toxicity in Plasmodium berghei ANKA 65 infected Swiss CD1 mice (Mus musculus); type: organism-based; details: in vivo
Plasmodium berghei [8] = experiment: Antimalarial activity as increased MST in Plasmodium berghei ANKA 65 infected Swiss CD1 mice (Mus musculus) at 40 mg/kg peroral dose day 1 followed by intraperitoneal dose for 4 days; type: functional
In short: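 Female Swiss CD-1 mice, four weeks old, 20-25 g, three per group. Infected ip with about 10^7 P. berghei ANKA 65 parasitized erythrocytes from a donor mouse. Dosed orally at 40 mg/kg in 100% DMSO at infection, then ip for the following 4 days. Controls were infected DMSO-dosed mice. Excess MST is the percent prolongation of mean survival time over controls.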

Plasmodium berghei [9] = experiment: Antimalarial activity as reduced parasitaemia in Plasmodium berghei ANKA 65 infected Swiss CD1 mice (Mus musculus) at 40 mg/kg/day peroral dose then intraperitoneal for 4 days; type: functional; design: scale not given: the % may be the effect or the level left; details: route oral; in short: as §2

| SMILES | IC50 (Plasmodium falciparum [1]) | CC50 at 168 h [2] | selectivity ratio [3] | other results |
| --- | --- | --- | --- | --- |
| CN(C)CCN(C)C(=O)c1cc(NC(=O)CN2CCCCC2)cc(Nc2ccnc3cc(Cl)ccc23)c1 | 18.8 nM | 16000 nM | 851 |  |
| CN(C)CCNC(=O)c1cc(NC(=O)CN2CCCCC2)cc(Nc2ccnc3cc(Cl)ccc23)c1 | 31.4 nM | 15000 nM | 478 |  |
| O=C(CN1CCCCC1)Nc1cc(Nc2ccnc3cc(Cl)ccc23)cc(C(=O)O)c1 | > 1000 nM | > 32000 nM |  |  |
| O=C(CN1CCCCC1)Nc1cc(COC(=O)NCCN2CCOCC2)cc(Nc2ccnc3cc(Cl)ccc23)c1 | 48.3 nM | > 12500 nM | > 259 | IC50 (Plasmodium falciparum [4]): 38.6 nM; IC50 (Plasmodium falciparum [5]): 19.4 nM |
| CN(C)CCNC(=O)OCc1cc(NC(=O)CN2CCCCC2)cc(Nc2ccnc3cc(Cl)ccc23)c1 | 10.2 nM | 3100 nM | 304 |  |
| O=C(CN1CCCCC1)Nc1cc(Nc2ccnc3cc(Cl)ccc23)cc(C(=O)N2CCOCC2)c1 | 108 nM | > 32000 nM | > 298 |  |
| O=C(CN1CCCCC1)Nc1cc(CNCCN2CCCC2)cc(Nc2ccnc3cc(Cl)ccc23)c1 |  |  | 182 |  |
| CCN(CC)CCCC(C)Nc1ccnc2cc(Cl)ccc12 (stereo unspecified) [CHLOROQUINE] |  | 50000 nM |  | Activity (Plasmodium berghei [6]): Active; Activity (Plasmodium berghei [7]): 100%; Activity (Mus musculus): Non-toxic |
| O=C(CN1CCCCC1)Nc1cc(COC(=O)NCCN2CCCCC2)cc(Nc2ccnc3cc(Cl)ccc23)c1 | 11.2 nM | 12500 nM | 1120 | IC50 (Plasmodium falciparum [4]): 19.4 nM; IC50 (Plasmodium falciparum [5]): 9.7 nM; Activity (Plasmodium berghei [8]; route oral): 50%; Activity (Mus musculus): Non-toxic; Activity (Plasmodium berghei [9]): 100% |
| CN(C)CCNCc1cc(NC(=O)CN2CCCCC2)cc(Nc2ccnc3cc(Cl)ccc23)c1 |  |  | 1150 |  |
| O=C(CN1CCCCC1)Nc1cc(Nc2ccnc3cc(Cl)ccc23)cc(C(=O)N2CCN(c3ccccc3)CC2)c1 | 151 nM | 16000 nM | 106 |  |
| CN1CCN(CCCNC(=O)OCc2cc(NC(=O)CN3CCCCC3)cc(Nc3ccnc4cc(Cl)ccc34)c2)CC1 |  | 6300 nM |  |  |
| O=C(CN1CCCCC1)Nc1cc(COC(=O)NCc2ccccc2)cc(Nc2ccnc3cc(Cl)ccc23)c1 | 36 nM | > 12500 nM | > 347 |  |
| O=C(CN1CCCCC1)Nc1cc(CNCCN2CCCCC2)cc(Nc2ccnc3cc(Cl)ccc23)c1 | 6.6 nM |  | 648 |  |
| CN1CCN(C(=O)c2cc(NC(=O)CN3CCCCC3)cc(Nc3ccnc4cc(Cl)ccc34)c2)CC1 | 19.2 nM | 16000 nM | 833 | IC50 (Plasmodium falciparum [4]): 38.4 nM; IC50 (Plasmodium falciparum [5]): 51.2 nM; Activity (Plasmodium berghei [8]; route oral): 150%; Activity (Mus musculus): Non-toxic; Activity (Plasmodium berghei [9]): 99.96% |
| O=C(CN1CCCCC1)Nc1cc(Nc2ccnc3cc(Cl)ccc23)cc(C(=O)N2CCCCC2)c1 | 286 nM | > 32000 nM | > 112 |  |

| SMILES | IC50 (Plasmodium falciparum [1]) | CC50 at 168 h [2] | selectivity ratio [3] | other results |
| --- | --- | --- | --- | --- |
| O=C(CN1CCCCC1)Nc1cc(Nc2ccnc3cc(Cl)ccc23)cc(C(=O)NCCN2CCOCC2)c1 | 58.6 nM | > 32000 nM | > 546 |  |
| CCN(CC)CCCCC(=O)OCc1cc(NC(=O)CN2CCCCC2)cc(Nc2ccnc3cc(Cl)ccc23)c1 |  |  | 89 |  |
| O=C(CN1CCCCC1)Nc1cc(COC(=O)CCCCN2CCCCC2)cc(Nc2ccnc3cc(Cl)ccc23)c1 |  |  | 806 |  |
| O=C(CN1CCCCC1)Nc1cc(COC(=O)CCN2CCCCC2)cc(Nc2ccnc3cc(Cl)ccc23)c1 |  |  | 158 |  |
| O=C(CN1CCCCC1)Nc1cc(COC(=O)CCCCN2CCOCC2)cc(Nc2ccnc3cc(Cl)ccc23)c1 |  |  | 887 | Activity (Plasmodium berghei [8]; route oral): 73%; Activity (Mus musculus): Non-toxic; Activity (Plasmodium berghei [9]): 99.8% |
| CCN(CC)CCCNC(=O)OCc1cc(NC(=O)CN2CCCCC2)cc(Nc2ccnc3cc(Cl)ccc23)c1 | 14.5 nM | 6300 nM | 434 |  |
| O=C(CN1CCCCC1)Nc1cc(Nc2ccnc3cc(Cl)ccc23)cc(C(=O)NCCN2CCCC2)c1 | 16.6 nM | 17000 nM | 1024 |  |
| O=C(CN1CCCCC1)Nc1cc(CNCCN2CCOCC2)cc(Nc2ccnc3cc(Cl)ccc23)c1 | 7.9 nM |  | 406 | Activity (Plasmodium berghei [8]): Active; Activity (Mus musculus): Non-toxic; Activity (Plasmodium berghei [9]): 100% |
| CCN(CC)Cc1cc(Nc2ccnc3cc(Cl)ccc23)ccc1O.Cl | 4.8 nM | 12000 nM | 2500 | Activity (Plasmodium berghei [6]): Active; Activity (Plasmodium berghei [7]): 100%; IC50 (Plasmodium falciparum [4]): 4.6 nM; IC50 (Plasmodium falciparum [5]): 9.4 nM; Activity (Mus musculus): Non-toxic |
| CN(C)CCCNC(=O)c1cc(NC(=O)CN2CCCCC2)cc(Nc2ccnc3cc(Cl)ccc23)c1 | 181 nM | > 32000 nM | > 177 |  |
| O=C(CN1CCCCC1)Nc1cc(CO)cc(Nc2ccnc3cc(Cl)ccc23)c1 |  | 12500 nM | 281 | Activity (Plasmodium berghei [8]; route oral): 110%; Activity (Mus musculus): Non-toxic; Activity (Plasmodium berghei [9]): 100% |
| O=C(CN1CCCCC1)Nc1cc(COC(=O)CCCCCN2CCCCC2)cc(Nc2ccnc3cc(Cl)ccc23)c1 |  |  | 456 |  |
| O=C(CN1CCCCC1)Nc1cc(Nc2ccnc3cc(Cl)ccc23)cc(C(=O)N2CCN(Cc3ccccc3)CC2)c1 | 50.6 nM | 15000 nM | 296 |  |
| O=C(CN1CCCCC1)Nc1cc(COC(=O)CN2CCCCC2)cc(Nc2ccnc3cc(Cl)ccc23)c1 |  |  | 231 |  |
| CN(C)CCCNCc1cc(NC(=O)CN2CCCCC2)cc(Nc2ccnc3cc(Cl)ccc23)c1 |  |  | 174 |  |
